This excerpt belongs to a sample that is enriched for hits.
T cruzi intra – blocks T. cruzi growth inside host cells. intracellular Trypanosoma cruzi in host cells, plate reader. 4.9% of 22,000 active. AID 651903. activity score (inhibition), % at 5.01 µM; in the data active = activity score above about 55%; inconclusive = no clear call, values can overlap the other calls;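 note: parasites and compound incubated about four days before reading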
INS-1E ATP HTS – INS-1E beta cell protection from cytokine death | 0.1% of 20,000 active | AID 488910 | INS-1E cytokine-induced death, ATP luminescence, 48 h; normalised: neutral wells 0, positive control 100 | protection from cytokine-induced ATP loss, % at 10 µM;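 active = mean replicate protection from cytokine-induced ATP loss at least 50% and at least 75% of replicates each reaching 50%; inconclusive = meets only one of the two criteria, mean or replicate share; inactive = fails both the mean and replicate share criteria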
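Assay system: INS-1E rat cells / Quantity: 8000 cells per well / Medium: RPMI without phenol red, 5% FBS / Probe or stimulus: three-cytokine cocktail (IFN-γ, TNF-α, IL-1β) / Dosing: one compound concentration, pin transfer / Timing: 48 h co-treatment, 10 min post-lysis read / Technique: CellTiter-Glo luminescence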
A1 apoptosis 2 – A1 inhibition read as caspase activation; MEF A1-2A-BIM cells, caspase-Glo luminescence, 3 h; percent of clofoctol response, DMSO zero; caspase activation, % (no concentration beside the values); 24,000 tested, under 10 active; AID 2465; in the data active = caspase activation above about 5.9%; inconclusive = no clear call, values can overlap the other calls; inactive = below about 2.2%
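Test system – A1-2A-BIM-expressing MEF cells · Input – 2500 cells/well · Medium – RPMI-1640 growth medium with 10% FBS · Compound dosing – 50 nL pinned compound · Timing – 3 h compound exposure at 37 °C · Technique – Caspase-Glo luminescence (DEVD substrate) · Evaluation – Caspase-3/7 activity from luminescence increase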
Hits are given with their value; . = inactive; ? = inconclusive; / = not tested or not shown.

SMILES	T cruzi intra	INS-1E ATP HTS	A1 apoptosis 2
COc1ccc(NC(=O)Nc2ccc3c(c2)C(=O)N([C@H](C)CO)C[C@@H](C)[C@@H](CN(C)S(=O)(=O)c2ccc(F)cc2)O3)cc1	.	.	.
COc1ccc(S(=O)(=O)Nc2ccc3c(c2)CC(=O)N([C@@H](C)CO)C[C@@H](C)[C@@H](CN(C)S(=O)(=O)c2ccc(Cl)cc2)O3)cc1	60	.	/
C[C@@H]1CN([C@H](C)CO)C(=O)c2cccc(NS(=O)(=O)c3ccc(Cl)cc3)c2O[C@H]1CN(C)C(=O)Nc1ccc(F)cc1	.	.	.
CC(C)NC(=O)N(C)C[C@@H]1OCCCC[C@@H](C)Oc2ccc(NC(=O)CCCN(C)C)cc2C(=O)N([C@@H](C)CO)C[C@H]1C	/	/	.
C[C@@H]1CN([C@@H](C)CO)C(=O)c2cccc(NC(=O)Nc3ccc(C(F)(F)F)cc3)c2O[C@@H]1CN(C)Cc1ccc(-c2ccccc2)cc1	65	.	/
C[C@@H]1CN([C@H](C)CO)C(=O)Cc2cc(NC(=O)Nc3ccc(F)cc3)ccc2O[C@@H]1CN(C)Cc1ccc(Cl)c(Cl)c1	68	.	.
C[C@H](CO)N1C[C@H](C)[C@@H](CN(C)Cc2ccc(Cl)c(Cl)c2)Oc2ccc(NC(=O)Nc3ccc(F)cc3)cc2CC1=O	/	/	.
C[C@@H]1CN([C@H](C)CO)C(=O)c2cccc(NC(=O)c3nc4ccccc4s3)c2O[C@H]1CN(C)Cc1ccc2c(c1)OCO2	.	.	.
C[C@@H]1CN([C@@H](C)CO)C(=O)c2cccc(NS(C)(=O)=O)c2O[C@@H]1CN(C)Cc1ccc(C(=O)Nc2ccccc2N)cc1	.	.	.
C[C@H](CO)N1C[C@H](C)[C@H](CN(C)S(=O)(=O)c2cccc(F)c2)Oc2ncc(C#Cc3cccc(F)c3)cc2C1=O	.	/	/
C[C@H]1CN([C@@H](C)CO)C(=O)Cc2cc(NS(=O)(=O)c3ccc(Cl)cc3)ccc2O[C@H]1CN(C)S(=O)(=O)c1ccc(Cl)cc1	.	.	.
O=C(N/N=C/c1ccc(OCc2ccccc2)cc1O)c1ccccn1	/	/	.
Cc1noc(C)c1S(=O)(=O)Nc1ccc2c(c1)CC(=O)N([C@@H](C)CO)C[C@@H](C)[C@@H](CN(C)Cc1ccc(C(=O)Nc3ccccc3N)cc1)O2	71	.	/
COc1ccc([Si](C)(C)[C@@H]2[C@@H](CCO)O[C@]3(C(=O)N4c5c(cc(OC)cc53)C(C)=CC4(C)C)[C@H]2C)cc1	/	/	27
C[C@@H]1CN([C@@H](C)CO)C(=O)Cc2cc(NC(=O)CCC(F)(F)F)ccc2O[C@@H]1CN(C)Cc1ccc(C(=O)Nc2ccccc2N)cc1	68	.	/
C[C@H]1CN([C@@H](C)CO)C(=O)Cc2cc(NC(=O)Nc3cccc4ccccc34)ccc2O[C@H]1CN(C)Cc1ccc(Cl)c(Cl)c1	.	.	/
C[C@@H]1CN([C@H](C)CO)C(=O)c2cccc(NC(=O)CCCCCC(=O)Nc3ccccc3N)c2O[C@@H]1CN(C)Cc1ccc(-c2ccccc2)cc1	?	.	.
C[C@@H]1CN([C@H](C)CO)C(=O)c2cccc(NC(=O)C3CCCCC3)c2O[C@H]1CN(C)Cc1ccc(Cl)c(Cl)c1	60	.	.
COc1ccc(CN(C)C[C@@H]2Oc3ccc(NC(=O)Cc4cn(C)c5ccccc45)cc3CC(=O)N([C@H](C)CO)C[C@@H]2C)cc1	.	.	.
O=C(CCCCC(=O)N/N=C/c1ccc(-c2ccccc2)c(F)c1)NO	.	60	/
C[C@@H]1CCCCO[C@H](CN(C)C(=O)NC2CCCCC2)[C@@H](C)CN([C@H](C)CO)C(=O)c2cc(NC(=O)c3ccncc3)ccc2O1	.	.	.
C[C@@H]1CCCCO[C@@H](CN(C)Cc2ccc(Cl)c(Cl)c2)[C@@H](C)CN([C@H](C)CO)C(=O)c2cc(NC(=O)c3ccccc3)ccc2O1	65	.	.
C[C@@H]1CN([C@@H](C)CO)C(=O)c2cccc(NC(=O)c3ccc(-c4nccs4)cc3)c2O[C@@H]1CN(C)Cc1ccc(C(=O)Nc2ccccc2N)cc1	75	?	.
C[C@@H]1CN([C@@H](C)CO)C(=O)c2cc(NS(=O)(=O)c3ccc(Cl)cc3)ccc2O[C@@H](C)CCCCO[C@H]1CN(C)Cc1ccc(C(F)(F)F)cc1	/	/	.
C[C@@H]1CN([C@@H](C)CO)C(=O)c2cc(NC(=O)Nc3cccc4ccccc34)ccc2O[C@@H]1CN(C)Cc1ccc2c(c1)OCO2	56	.	/
SMILES	T cruzi intra	INS-1E ATP HTS	A1 apoptosis 2
C[C@@H]1CN([C@H](C)CO)C(=O)c2cccc(NC(=O)NC3CCCCC3)c2O[C@H]1CN(C)C	.	.	.
C[C@H]1CN([C@@H](C)CO)C(=O)Cc2cc(NC(=O)Nc3ccccc3)ccc2O[C@H]1CN(C)C(=O)Nc1ccccc1	.	.	.
CNC[C@@H]1OCCCC[C@@H](C)Oc2ccc(NC(=O)Nc3c(C)noc3C)cc2C(=O)N([C@H](C)CO)C[C@H]1C	/	/	.
C[C@@H]1CCCCO[C@@H](CN(C)S(=O)(=O)c2cn(C)cn2)[C@H](C)CN([C@H](C)CO)C(=O)c2cc(NS(=O)(=O)c3cccs3)ccc2O1	/	/	.
C[C@@H]1CN([C@H](C)CO)C(=O)c2cc(NS(=O)(=O)c3ccc(Cl)cc3)ccc2O[C@H]1CN(C)S(C)(=O)=O	.	.	/
C[C@H](CO)N1C[C@H](C)[C@H](CN(C)S(=O)(=O)c2ccc(Cl)cc2)Oc2c(NC(=O)Nc3ccccc3)cccc2C1=O	.	.	/
COc1ccc(CN(C)C[C@@H]2Oc3ccc(NS(=O)(=O)c4ccc(F)cc4)cc3CC(=O)N([C@H](C)CO)C[C@H]2C)cc1	.	.	/
COc1ccc(CN(C)C[C@@H]2Oc3ccc(NS(=O)(=O)c4ccc(OC)cc4)cc3CC(=O)N([C@H](C)CO)C[C@H]2C)cc1	70	.	.
C[C@@H]1CN([C@H](C)CO)C(=O)Cc2cc(NC(=O)Nc3ccc(C(F)(F)F)cc3)ccc2O[C@H]1CN(C)Cc1ccc(Oc2ccccc2)cc1	62	.	.
C[C@@H]1CN([C@@H](C)CO)C(=O)c2cc(NC(=O)c3ccncc3)ccc2O[C@@H](C)CCCCO[C@@H]1CN(C)C(=O)C1CCCCC1	/	/	.
CNC[C@H]1Oc2c(NC(=O)c3ccc(-c4nccs4)cc3)cccc2C(=O)N([C@H](C)CO)C[C@@H]1C	.	.	.
C[C@H]1CN([C@@H](C)CO)C(=O)c2cc(NC(=O)Nc3cccc4ccccc34)ccc2O[C@H]1CN(C)Cc1ccc(Cl)c(Cl)c1	.	/	.
COc1ccc(S(=O)(=O)N(C)C[C@H]2Oc3ccc(NS(=O)(=O)c4ccc(Cl)cc4)cc3CC(=O)N([C@@H](C)CO)C[C@H]2C)cc1	62	.	.
COc1ccc([Si](C)(C)[C@@H]2[C@@H](CCn3cc(CCO)nn3)O[C@]3(C(=O)N(C)c4ccccc43)[C@H]2C)cc1	/	/	.
C[C@@H]1CN([C@H](C)CO)C(=O)c2cccc(NC(=O)Nc3ccc(C(F)(F)F)cc3)c2O[C@H]1CN(C)Cc1ccc(C(F)(F)F)cc1	.	.	.
C[C@H]1CN([C@@H](C)CO)C(=O)Cc2cc(NC(=O)Nc3ccc(F)cc3)ccc2O[C@H]1CN(C)Cc1ccc(Cl)c(Cl)c1	64	.	.
C[C@@H]1CN([C@H](C)CO)C(=O)Cc2cc(NC(=O)Nc3ccc(C(F)(F)F)cc3)ccc2O[C@H]1CN(C)Cc1ccc(Cl)c(Cl)c1	.	.	/
C[C@@H]1CN([C@@H](C)CO)C(=O)c2cccc(NC(=O)CCCCCC(=O)Nc3ccccc3N)c2O[C@H]1CN(C)Cc1ccc(Cl)c(Cl)c1	80	.	/
C[C@@H]1CN([C@@H](C)CO)C(=O)Cc2cc(NC(=O)Nc3ccc(F)cc3)ccc2O[C@@H]1CN(C)CC1CCCCC1	.	.	.
COc1ccc(NC(=O)Nc2cccc3c2O[C@H](CN(C)Cc2ccc(C(=O)Nc4ccccc4N)cc2)[C@H](C)CN([C@H](C)CO)C3=O)cc1	61	.	/

Screening data from PubChem.
